The test system of experiment [1] is MDA-MB-435. The experiment is described as follows: Percent reduction of inhibitory concentration against LCC6-MDR human breast cancer cell line at 5 uM concentration. It counts as functional. Particulars: for Reduction: in the assay text read “at 1 uM concentration” for “at 5 uM concentration”. The procedure, abridged: (§1)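 Paclitaxel was tested against MDR1-transfected LCC6-MDR cells while co-administered with each reversal agent at fixed concentrations (four levels overall). Paclitaxel IC50 was determined under each condition. Percent IC50 reduction, taken as reversal activity, was calculated relative to paclitaxel alone.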

In experiment [2] the test system is MDA-MB-435. The experiment is described as follows: Cytotoxicity against paclitaxel sensitive LCC6-WT-human breast carcinoma cell line. It counts as functional, cell-based.
Experiment [3] has as its system MDA-MB-435. In words: Cytotoxicity against paclitaxel resistant LCC6-MDR-MDR1 transfected cell line. In kind it is functional, cell-based. The settings on record: Homo sapiens.
Experiment [4] concerns MDA-MB-435. The experiment is described as follows: Inhibitory concentration against LCC6-MDR human breast cancer cell line. In kind it is functional, cell-based. The procedure, abridged:
as §1

Experiment [5] concerns MDA-MB-435. The experiment is described as follows: Inhibition of LCC6-WT-human breast carcinoma cell line growth was determined at 10 uM. In kind it is functional.
The subject of experiment [6] is MDA-MB-435. The experiment is described as follows: Inhibition of LCC6-MDR-MDR1 transfected cell line growth was determined at 10 uM. It counts as functional. The settings on record: Homo sapiens.
In experiment [7] the test system is MDA-MB-435. The experiment is described as follows: Inhibition of LCC6-MDR human breast carcinoma cell line growth was determined at 5 uM; No growth inhibition. In kind it is functional, cell-based.
For experiment [8], the system named is MDA-MB-435. In words: Inhibition of LCC6-MDR human breast carcinoma cell line growth was determined at 1 uM; No growth inhibition. In kind it is functional, cell-based.
Experiment [9] deals with MDA-MB-435. The experiment is described as follows: Percent reduction of inhibitory concentration against LCC6-MDR human breast cancer cell line at 1 uM concentration.
Experiment [10] deals with MDA-MB-435. In words: Reversal activity against LCC6-MDR human breast carcinoma cell line. It counts as functional. The procedure, abridged: as §1

From ChEMBL document CHEMBL1133953, “Modulation of human mammary cell sensitivity to paclitaxel by new quinoline sulfonamides” (Bioorg Med Chem Lett, 2001) come the findings set out here.

The structures appear in SMILES notation. Where “and” joins values, the source holds several entries; their conditions need not be identical. Equal entries are not always repeated.

In experiment [1], `CC(=O)O[C@H]1C(=O)[C@@]2(C)C([C@H](OC(=O)c3ccccc3)[C@]3(O)C[C@H](OC(=O)[C@H](O)[C@@H](NC(=O)c4ccccc4)c4ccccc4)C(C)=C1C3(C)C)[C@]1(OC(C)=O)CO[C@@H]1C[C@@H]2O.O=S(=O)(c1ccc2ccccc2c1)N(CCCCNc1ccnc2cc(Cl)ccc12)Cc1ccccc1` (some centres undefined) [listing 1 of 2 here] showed an IC50 reduction of 99% and a Reduction of 70%.

Broadly, the IC50 is the concentration needed to halve the response being measured. The low end stands for greater potency in that assay, the high end for weaker potency in that assay. As to `CC(=O)O[C@H]1C(=O)[C@@]2(C)[C@H]([C@H](OC(=O)c3ccccc3)[C@]3(O)C[C@H](OC(=O)[C@H](O)[C@@H](NC(=O)c4ccccc4)c4ccccc4)C(C)=C1C3(C)C)[C@]1(OC(C)=O)CO[C@@H]1C[C@@H]2O` [PACLITAXEL], the IC50 stood at 8 nM in [2], 612 nM in [3] and 490 nM in experiment [4]. In [1], this compound gave an IC50 reduction of 0%.

A word on the inhibition: it is the relative decrease from the control value, in per cent. `O=S(=O)(c1ccc2ccccc2c1)N(CCCCNc1ccnc2cc(Cl)ccc12)Cc1ccccc1`: the IC50 in experiment [2] and in experiment [3] was more than 10000 nM throughout. Also, the inhibition at 10 µM in [5] is 6%; in [6], 3%.

Take `COc1cc(NC(C)CCCN(Cc2ccccc2)S(=O)(=O)c2ccc3ccccc3c2)c2ncccc2c1` (centres undefined): the IC50 in [2] and in experiment [3] was more than 10000 nM throughout. The inhibition at 10 µM was 0% in [5] and 8% in [6].

With `CC(=O)O[C@H]1C(=O)[C@@]2(C)C([C@H](OC(=O)c3ccccc3)[C@]3(O)C[C@H](OC(=O)[C@H](O)[C@@H](NC(=O)c4ccccc4)c4ccccc4)C(C)=C1C3(C)C)[C@]1(OC(C)=O)CO[C@@H]1C[C@@H]2O.O=S(=O)(c1ccc2ccccc2c1)N(CCCCNc1ccnc2cc(Cl)ccc12)Cc1ccccc1` (some centres undefined) [listing 2 of 2 here], the inhibition entry in [7] and in experiment [8] was “No inhibition” each time.

With `CC(=O)O[C@H]1C(=O)[C@@]2(C)C([C@H](OC(=O)c3ccccc3)[C@]3(O)C[C@H](OC(=O)[C@H](O)[C@@H](NC(=O)c4ccccc4)c4ccccc4)C(C)=C1C3(C)C)[C@]1(OC(C)=O)CO[C@@H]1C[C@@H]2O.COc1cc(NC(C)CCCN(Cc2ccccc2)S(=O)(=O)c2ccc3ccccc3c2)c2ncccc2c1` (some centres undefined) [listing 1 of 2 here], the inhibition entry in experiment [7] and in experiment [8] was “No inhibition” each time.

With `COc1cc(NC(C)CCCNS(=O)(=O)c2ccc3ccccc3c2)c2ncccc2c1` (centres undefined), the IC50 in [2] and in experiment [3] was more than 10000 nM throughout. Further, the inhibition at 10 µM in experiment [5] amounted to 16%; in experiment [6], 8%.

In turn, `CC(=O)O[C@H]1C(=O)[C@@]2(C)C([C@H](OC(=O)c3ccccc3)[C@]3(O)C[C@H](OC(=O)[C@H](O)[C@@H](NC(=O)c4ccccc4)c4ccccc4)C(C)=C1C3(C)C)[C@]1(OC(C)=O)CO[C@@H]1C[C@@H]2O.COc1cc(NC(C)CCCN(Cc2ccccc2)S(=O)(=O)c2ccc3ccccc3c2)c2ncccc2c1` (some centres undefined) [listing 2 of 2 here] had an IC50 reduction in [1] of 96%. For the same compound, the Reduction in experiment [9] is reported as 55%.

Take `O=S(=O)(c1ccc2ccccc2c1)N(CCCCCCNc1ccnc2cc(Cl)ccc12)Cc1ccccc1`: the IC50 in [2] turned out to be 1700 nM; in experiment [3] it was 2000 nM.

In the case of `CC(=O)O[C@H]1C(=O)[C@@]2(C)C([C@H](OC(=O)c3ccccc3)[C@]3(O)C[C@H](OC(=O)[C@H](O)[C@@H](NC(=O)c4ccccc4)c4ccccc4)C(C)=C1C3(C)C)[C@]1(OC(C)=O)CO[C@@H]1C[C@@H]2O.COc1cc(NC(C)CCCNS(=O)(=O)c2ccc3ccccc3c2)c2ncccc2c1` (some centres undefined) [listing 1 of 2 here], in [1], the IC50 reduction worked out at 97% and the Reduction was 36%.

In the case of `CC(=O)O[C@H]1C(=O)[C@@]2(C)C([C@H](OC(=O)c3ccccc3)[C@]3(O)C[C@H](OC(=O)[C@H](O)[C@@H](NC(=O)c4ccccc4)c4ccccc4)C(C)=C1C3(C)C)[C@]1(OC(C)=O)CO[C@@H]1C[C@@H]2O.COc1cc(NC(C)CCCNS(=O)(=O)c2ccc3ccccc3c2)c2ncccc2c1` (some centres undefined) [listing 2 of 2 here], the inhibition entry in [7] and in experiment [8] was “No inhibition” throughout.

`CC(=O)O[C@H]1C(=O)[C@@]2(C)C([C@H](OC(=O)c3ccccc3)[C@]3(O)C[C@H](OC(=O)[C@H](O)[C@@H](NC(=O)c4ccccc4)c4ccccc4)C(C)=C1C3(C)C)[C@]1(OC(C)=O)CO[C@@H]1C[C@@H]2O.O=S(=O)(c1ccc2ccccc2c1)N(CCCCCCNc1ccnc2cc(Cl)ccc12)Cc1ccccc1` (some centres undefined) [listing 1 of 2 here]: the inhibition result in experiment [7] and in experiment [8] was “No inhibition” throughout.

As for `CC(=O)O[C@H]1C(=O)[C@@]2(C)C([C@H](OC(=O)c3ccccc3)[C@]3(O)C[C@H](OC(=O)[C@H](O)[C@@H](NC(=O)c4ccccc4)c4ccccc4)C(C)=C1C3(C)C)[C@]1(OC(C)=O)CO[C@@H]1C[C@@H]2O.O=S(=O)(c1ccc2ccccc2c1)N(CCCCCCNc1ccnc2cc(Cl)ccc12)Cc1ccccc1` (some centres undefined) [listing 2 of 2 here], the Reversal activity in experiment [10] was 99%. Besides, the IC50 reduction in [1] is 99% and 54% and 39%.
